Results taken from PubChem BioAssay AID1656 (Sanford-Burnham Center for Chemical Genomics, 2009).
The whole screen tested about 240,000 compounds, of which about 950 (0.4%) were called active.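 Rule for the calls: active = lipid droplet intensity inhibited by at least 50%, with more than 500 cells counted; inconclusive = wells with under 300 cells, treated as cytotoxic; inactive = the rest.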 For the sample, actives were picked, then their nearest neighbours and some compounds at random.

experiment: oleate-induced lipid droplet accumulation in AML12 cells – imaging, high-throughput imaging, BODIPY stain, primary screen (AID 1656); conditions: AML12 mouse hepatocytes, oleate lipid droplets, at 6.5 µM; cell count: measured here: cell count, cytotoxicity flag; inhibition: stronger effect = higher value;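 for cell count: cells counted across two imaged fields per well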
Summary of the method: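 System: AML12 hepatocytes (mouse). Probe or stimulus: oleic acid at 100 µM to induce lipid droplet formation. Times: overnight treatment with compound plus oleate. Detection: Image-based BODIPY and DAPI two-channel analysis. Evaluation: percent inhibition of filter-corrected integrated lipid droplet intensity per well.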

Row | Structure (SMILES) | cell count [cells] | inhibition
1 | CCn1cc(S(=O)(=O)c2cccc(C)c2)c(=O)c2cc(F)c(N3CCN(C)CC3)cc21 | 738 | 7.2% (inactive)
2 | C=CCSc1nnc(N2C(=O)C(O)=C(C(=O)c3ccco3)C2c2ccc(F)cc2)s1 (configuration not stated) | 710 | -21.4% (inactive)
3 | CCOC(=O)[C@H]1[C@H]2COc3cc(OC)ccc3[C@@H]2N2C(=O)N(c3ccc(Br)cc3)C(=O)[C@@]12C | 831 | -8.9% (inactive)
4 | O=C1CCC(C(=O)N2CCN(c3ccccc3Cl)CC2)CN1CC1CCCCC1 (configuration not stated) | 746 | 0% (inactive)
5 | Cc1cc(CN(C)C(=O)c2cc(COc3ccc(C)c(C)c3)on2)n[nH]1 | 697 | -6.7% (inactive)
6 | CCSc1nsc(NC(=O)Nc2ccccc2OC)n1 | 808 | -10.6% (inactive)
7 | Cc1cc(C(C)(C)C)n2nc(C)c(-c3ccccc3)c2n1 | 401 | 2% (inactive)
8 | O=C(CSc1nc2nccnc2c(=O)n1Cc1cccs1)Nc1ccccc1F | 782 | 2.9% (inactive)
9 | CCCCNC(=O)c1cn(CC)c2cc(N3CCN(C(=O)c4ccco4)CC3)c(F)cc2c1=O | 705 | -15.8% (inactive)
10 | OC(c1nnc(-c2ccccc2)o1)c1cccs1 (configuration not stated) | 773 | 16.7% (inactive)
11 | CCOc1cc(NC(=O)Nc2ccccc2)c(OCC)cc1NC(=O)CC | 783 | 4.2% (inactive)
12 | CCCC(=O)Nc1nnc(-c2ccccc2)o1 | 702 | 4.2% (inactive)
13 | Cc1ccc(N2C(=O)C(NC(=O)c3c(F)cccc3F)(C(F)(F)F)C3=C2CC(C)(C)CC3=O)cc1 (configuration not stated) | 635 | 63.8% (active)
14 | COc1cc(/C=N/NC(=O)c2cccnc2)ccc1OC(=O)c1cccc(Br)c1 | 669 | -11.9% (inactive)
15 | O=[N+]([O-])c1cc(C(F)(F)F)ccc1NN=C1CCCC1 | 631 | 1.6% (inactive)
16 | COc1cc(/C=C/C(=O)N2CCc3ccccc3C2)cc(OC)c1OC | 825 | 0% (inactive)
17 | COc1ccc(/C=C(\NC(=O)c2ccc(OCC(C)C)cc2)C(=O)OCc2ccco2)cc1 | 607 | 74.3% (active)
18 | CCOc1ccc(CCNC(=O)C2=C(C)C(=O)OC23CCC(C)CC3)cc1OCC (configuration not stated) | 788 | 17.6% (inactive)
19 | O=C(Nc1ccc(F)cc1)c1ccc(S(=O)(=O)NCc2cccnc2)cc1 | 806 | -51.8% (inactive)
20 | CCOc1ccc(CCNC(=O)CSc2cc(=O)n(C)c3ccc(Cl)cc23)cc1OCC | 659 | 93.9% (active)
21 | Cc1c2cnn(CC(=O)NCc3ccccn3)c(=O)c2c(C)n1Cc1ccc(Cl)cc1 | 683 | -9.1% (inactive)
22 | Cc1ccc(-n2nc3c(=O)n(C(C)C(=O)NCc4ccc5c(c4)OCO5)nc(C)c3c2C)cc1 (configuration not stated) | 665 | 15.4% (inactive)
23 | CCCN(CCC)c1ccc(C(O)c2nnc(-c3ccccc3)o2)cc1 (configuration not stated) | 691 | 69.3% (active)
24 | COc1ccc(C(CNC(=O)COc2ccccc2OC)N2CCCCC2)cc1 (configuration not stated) | 697 | -15% (inactive)
25 | CC1CC(C)CN(CCOc2cccc3ccccc23)C1 (configuration not stated) | 797 | -2.9% (inactive)
26 | Cc1cccn2c(=O)c(/C=C(\C#N)C(N)=O)c(N3CCCCCC3)nc12 | 788 | 1.2% (inactive)
